Results published in ChEMBL document CHEMBL1148584, “Effect of polyamine homologation on the transport and biological properties of heterocyclic amidines” (J Med Chem, 2006).

Key:
L1210 [1] = test: Intracellular level of conjugate in L1210 cells in the presence of DFMO at 10 uM; assay type: functional, cell-based; settings: Mus musculus
Outline: (§1)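 L1210 cells in RPMI 1640/10% FCS with 2 mM aminoguanidine, seeded at 4 × 10⁴ cells/mL. Conjugate, with or without 5 mM DFMO, added at seeding; cells cultured 48 h, washed in cold NaCl, and extracted with 0.2 N HClO₄. Conjugate and free putrescine, spermidine and spermine quantified by ion-pair HPLC (UV 254 nm, fluorescence ex 345/em 455 nm); normalised to protein. Student's t-test, p<0.05.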

CHO [2] = test: Inhibition of cell growth in CHO cells in the presence of DFMO; assay type: functional, cell-based; settings: Cricetulus griseus
Outline: (§2)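 L1210 cells seeded at 5 × 10⁴ cells/mL with conjugate added at seeding; CHO/CHO-MG plated at 2 × 10³ cells/mL with conjugate added after overnight (24 h). 5 mM DFMO added together with conjugate; medium contains 2 mM aminoguanidine. After 48 h, growth read by MTT formazan absorbance at 540 nm. IC50 is 50% growth inhibition; mean of three determinations.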

L1210 [3] = test: Intracellular level of putrescine in L1210 cells in the absence of DFMO at 10 uM; assay type: functional, cell-based; settings: Mus musculus; outline: as §1
L1210 [4] = test: Intracellular level of putrescine in L1210 cells in the presence of DFMO at 10 uM; assay type: functional, cell-based; settings: Mus musculus; outline: as §1
L1210 [5] = test: Intracellular level of spermine in L1210 cells in the absence of DFMO at 10 uM; assay type: functional, cell-based; settings: Mus musculus; outline: as §1
L1210 [6] = test: Intracellular level of conjugate in L1210 cells in the absence of DFMO at 10 uM; assay type: functional, cell-based; settings: Mus musculus; outline: as §1
L1210 [7] = test: Intracellular level of spermine in L1210 cells in the presence of DFMO at 10 uM; assay type: functional, cell-based; settings: Mus musculus; outline: as §1
L1210 [8] = test: Inhibition of cell growth in L1210 cells in the presence of DFMO; assay type: functional, cell-based; settings: Mus musculus; outline: as §2
[9] = Selectivity for uptake in CHO cell line over CHO-MG cell line at 25 uM; assay type: functional, Cricetulus griseus
Outline: (§3)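 Ratio of intracellular conjugate level in CHO over CHO-MG cells. Both lines were exposed to conjugate 24 h after seeding at 2 × 10⁵ cells/mL, for 24 h with 2 mM aminoguanidine in the medium. Levels were measured by ion-pair HPLC of perchloric extracts and normalised to protein (nmol/mg).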

Phosphodiesterase 1 = Phosphodiesterase 1 (Bos taurus, UniProt Q01061+P14100); test: Inhibition of bovine calmodulin-activated cAMP dependent phosphodiesterase; assay type: protein assay
Outline: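 Crude bovine heart PDE preparation containing calmodulin and Ca²⁺ (0.2 milliunit). Incubated 20 min at 37 °C with 0.1 mM [8-³H]cAMP and graded drug concentrations in 30 mM Tris-HCl, 3 mM MgSO₄, 0.6 mM AMP. Stopped with ZnSO₄; Ba(OH)₂ precipitated AMP with BaSO₄; supernatant radioactivity counted. IC50 is the concentration giving 50% inhibition.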

CHO-MG [10] = test: Inhibition of cell growth in CHO-MG cells in the presence of DFMO; assay type: functional, cell-based; settings: Cricetulus griseus; outline: as §2
CHO [11] = test: Cellular uptake in CHO cells at 25 uM; assay type: ADME, cell-based, Cricetulus griseus; settings: chinese hamster
Outline: (§4)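 CHO (RPMI 1640, 10% FCS, 2 mM aminoguanidine) and CHO-MG (plus L-proline) cells seeded at 2 × 10⁵ cells/mL. Conjugate added 24 h after seeding and cells harvested 24 h later, then washed in cold 0.14 M NaCl and sonicated in 0.2 N HClO₄. Supernatant analysed by ion-pair reversed-phase HPLC (n-octanesulfonate), expressed as nmol/mg protein; mean ± SD of three determinations.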

CHO-MG [12] = test: Cellular uptake in CHO-MG cells at 25 uM; assay type: ADME, cell-based, Cricetulus griseus; settings: chinese hamster; outline: as §4
L1210 [13] = test: Intracellular level of spermidine in L1210 cells in the absence of DFMO at 10 uM; assay type: functional, cell-based; settings: Mus musculus; outline: as §1
L1210 [14] = test: Intracellular level of spermidine in L1210 cells in the presence of DFMO at 10 uM; assay type: functional, cell-based; settings: Mus musculus; outline: as §1
L1210 [15] = test: Intracellular level of spermine in L1210 cells in the absence of DFMO at 20 uM; assay type: functional, cell-based; settings: Mus musculus; outline: as §1
L1210 [16] = test: Intracellular level of spermine in L1210 cells in the presence of DFMO at 20 uM; assay type: functional, cell-based; settings: Mus musculus; outline: as §1
L1210 [17] = test: Intracellular level of conjugate in L1210 cells in the absence of DFMO at 20 uM; assay type: functional, cell-based; settings: Mus musculus; outline: as §1
L1210 [18] = test: Intracellular level of polyamine in L1210 cells in the presence of DFMO at 20 uM; assay type: functional, cell-based; settings: Mus musculus; outline: as §1
L1210 [19] = test: Intracellular level of putrescine in L1210 cells in the absence of DFMO at 20 uM; assay type: functional, cell-based; settings: Mus musculus; outline: as §1
L1210 [20] = test: Intracellular level of putrescine in L1210 cells in the presence of DFMO at 20 uM; assay type: functional, cell-based; settings: Mus musculus; outline: as §1
L1210 [21] = test: Intracellular level of spermidine in L1210 cells in the absence of DFMO at 20 uM; assay type: functional, cell-based; settings: Mus musculus; outline: as §1
L1210 [22] = test: Intracellular level of spermidine in L1210 cells in the presence of DFMO at 20 uM; assay type: functional, cell-based; settings: Mus musculus; outline: as §1
CHO [23] = test: Cellular uptake in CHO cells at 10 uM; assay type: ADME, cell-based, Cricetulus griseus; settings: chinese hamster; outline: as §4
CHO-MG [24] = test: Cellular uptake in CHO-MG cells at 10 uM; assay type: ADME, cell-based, Cricetulus griseus; settings: chinese hamster; outline: as §4
CHO-MG [25] = test: Selectivity for uptake in CHO cell line over CHO-MG cell line at 10 uM; assay type: functional, cell-based; settings: Cricetulus griseus; outline: as §3

Structure (SMILES): CNc1ccc(C2c3ccccc3N=C(NCCCNCCCCNCCCN)C2(C)C)cc1 (stereo not drawn)
- Drug uptake (L1210 [1]): 0.74 nmol/mg
- IC50 (CHO [2]): 11 µM
- Drug uptake (L1210 [3]): 1.1 nmol/mg
- Drug uptake (L1210 [4]): 0.07 nmol/mg
- Drug uptake (L1210 [5]): 9.4 nmol/mg
- Drug uptake (L1210 [6]): 0.54 nmol/mg
- Drug uptake (L1210 [7]): 7.8 nmol/mg
- IC50 (L1210 [8]): 3.1 µM
- Selectivity ratio [9]: 0.9
- IC50 (Phosphodiesterase 1): 23 µM
- IC50 (CHO-MG [10]): 23 µM
- Drug uptake (CHO [11]): 0.72 nmol/mg
- Drug uptake (CHO-MG [12]): 0.81 nmol/mg
- Drug uptake (L1210 [13]): 17 nmol/mg
- Drug uptake (L1210 [14]): 0.66 nmol/mg

Structure (SMILES): CNc1cccc2c1[C@H](C)C[C@]1(C)C(NCCCNCCCCNCCCN)=Nc3ccccc3[C@H]21
- Drug uptake (L1210 [1]): 2.1 nmol/mg
- IC50 (CHO [2]): 11 µM
- Drug uptake (L1210 [3]): 1.4 nmol/mg
- Drug uptake (L1210 [4]): 0.04 nmol/mg
- Drug uptake (L1210 [5]): 8.2 nmol/mg
- Drug uptake (L1210 [6]): 0.95 nmol/mg
- Drug uptake (L1210 [7]): 7.3 nmol/mg
- IC50 (L1210 [8]): 2.4 µM
- Selectivity ratio [9]: 1
- IC50 (Phosphodiesterase 1): 10 µM
- IC50 (CHO-MG [10]): 23 µM
- Drug uptake (CHO [11]): 2.2 nmol/mg
- Drug uptake (CHO-MG [12]): 2.1 nmol/mg
- Drug uptake (L1210 [13]): 16 nmol/mg
- Drug uptake (L1210 [14]): 0.51 nmol/mg

Structure (SMILES): OCCCNC1=Nc2ccccc2CC1
- IC50 (Phosphodiesterase 1): > 500 µM

Structure (SMILES): CC1C[C@]2(C)C(NCCCCN)=Nc3ccccc3[C@@H]2N(C)c2ccccc21 (stereo partly drawn)
- IC50 (CHO [2]): 45 µM
- Drug uptake (L1210 [15]): 6.3 nmol/mg
- Drug uptake (L1210 [16]): 9 nmol/mg
- Drug uptake (L1210 [17]): 13 nmol/mg
- Drug uptake (L1210 [18]): 8.2 nmol/mg
- IC50 (L1210 [8]): 54 µM
- Selectivity ratio [9]: 1.1
- IC50 (Phosphodiesterase 1): 116 µM
- IC50 (CHO-MG [10]): 24 µM
- Drug uptake (CHO [11]): 3.6 nmol/mg
- Drug uptake (CHO-MG [12]): 3.3 nmol/mg
- Drug uptake (L1210 [19]): 0.85 nmol/mg
- Drug uptake (L1210 [20]): 0.7 nmol/mg
- Drug uptake (L1210 [21]): 11 nmol/mg
- Drug uptake (L1210 [22]): 0.87 nmol/mg

Structure (SMILES): CN(c1ccccc1)C1c2ccccc2N=C(NCCCCN)C1(C)C (stereo not drawn)
- IC50 (CHO [2]): > 100 µM
- Drug uptake (CHO [23]): 13 nmol/mg
- Drug uptake (CHO-MG [24]): 12 nmol/mg
- Ratio (CHO-MG [25]): 1.1
- IC50 (L1210 [8]): 33 µM
- IC50 (Phosphodiesterase 1): 51 µM
- IC50 (CHO-MG [10]): 13 µM
